# Source: PubChem (several laboratories)
# In the library only some 2.1% were active in any assay of this set; here they are far more common.
# Runt-SMMHC FRET = inhibitors of RUNX1 Runt–CBFb-SMMHC binding, primary screen, biochemical, FRET, Cerulean-Runt, Venus-CBFb-SMMHC, uHTS. Runt-related transcription factor 1 (Homo sapiens) + Core-binding factor subunit beta …. Cerulean-Runt/Venus-CBFb-SMMHC FRET ratio 530/480, 1 h. inhibition, % at 20 µM. 0.74% of 220,000 active;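 active = mean inhibition across duplicate retests at 20 µM reaching about 50%, limit read from the data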;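 note: 0% = DMSO wells and 100% = wells with excess untagged CBFb-SMMHC; inhibitors lower the FRET ratio by blocking Runt binding to CBFb-SMMHC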
# Target sequence (Q01196 whole entry, looked up): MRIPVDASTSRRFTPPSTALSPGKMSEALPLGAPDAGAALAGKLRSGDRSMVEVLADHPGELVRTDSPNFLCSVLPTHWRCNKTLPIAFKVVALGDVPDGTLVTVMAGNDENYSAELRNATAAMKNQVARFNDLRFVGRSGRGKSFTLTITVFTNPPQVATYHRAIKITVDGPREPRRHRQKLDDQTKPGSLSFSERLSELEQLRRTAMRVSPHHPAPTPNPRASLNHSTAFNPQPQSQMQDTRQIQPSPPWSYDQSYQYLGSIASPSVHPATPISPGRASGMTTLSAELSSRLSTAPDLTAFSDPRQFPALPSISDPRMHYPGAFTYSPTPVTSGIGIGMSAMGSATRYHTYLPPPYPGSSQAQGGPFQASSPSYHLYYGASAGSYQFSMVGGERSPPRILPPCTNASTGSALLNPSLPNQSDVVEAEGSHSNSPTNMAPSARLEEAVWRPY
# Target sequence (Q13951 whole entry, looked up): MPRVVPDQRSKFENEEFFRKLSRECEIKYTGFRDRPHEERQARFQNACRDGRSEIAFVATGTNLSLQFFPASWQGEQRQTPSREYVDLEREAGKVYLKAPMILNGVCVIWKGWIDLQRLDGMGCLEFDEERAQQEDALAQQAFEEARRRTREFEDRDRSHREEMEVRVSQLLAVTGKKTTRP
# p-CIP stab down = p/CIP-EGFP fusion destabilizers, primary screen, fluorescence, F442A cells; 16 h; decrease of EGFP signal, % at 10 µM; 0.01% of 290,000 active;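 active = EGFP signal decrease of at least 30% at 10 µM or well 3 SD below plate mean, unless failing retest; inactive = the rest, including hits failing retest or dose response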
# DSG3 Ab inh = inhibitors of pemphigus antibody binding to DSG3, primary screen, biochemical, bead-based, flow cytometry, scFv-GFP; Desmoglein-3 (Homo sapiens), P32926; DSG3-coupled beads, scFv-anti-DSG3-GFP binding; hits give low values; binding (percent of control), % at 10 µM; 0.48% of 310,000 active; AID 588358, 2011;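 active = binding more than 3 SD below its plate's average and above zero; inconclusive = below that plate limit but binding exactly zero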;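 note: hits lower antibody fragment binding to DSG3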
# Hck Nef HTS = inhibitors of Nef-activated human Hck kinase, primary screen, biochemical, Z-Lyte FRET, 384-well, Hck-YEEI; Recombinant Hck-YEEI plus Nef, Z-Lyte FRET kinase assay; 0.68% of 220,000 active; AID 463187, 2010; inhibition, % at 20 µM;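 active = Hck-Nef kinase inhibition above about 50%, limit read from the data; inactive = inhibition below that limit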;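 note: 0% = DMSO with Hck plus Nef and 100% = Hck alone without Nef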
# RanGTP-Impb inh = inhibitors of RanGTP-importin-beta interaction, primary screen, biochemical, FRET, CFP-Ran, YFP-importin-beta, homogeneous. Ran GTPase (GTP-bound) - importin-beta complex. inhibition, % (test concentration not listed). 1.1% of 300,000 active. AID 2216, 2009. cell-free CFP-Ran/YFP-importin-beta FRET ratio;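 active = more than half of the replicate wells show a fall in the fluorescence ratio signal beyond about 16%, limit read from the data, passing the limit was not always enough; inconclusive = exactly half of the replicate wells pass the set limit; inactive = fewer than half of replicates pass the limit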;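 note: 0% = DMSO wells and 100% = Ran loaded with GDP instead of GTP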
# Runt-CBFb FRET = inhibitors of RUNX1 Runt–CBFb binding, primary screen, biochemical, FRET, Cerulean-Runt, Venus-CBFb, uHTS; 0.46% of 220,000 active; Cerulean-Runt/Venus-CBFb FRET ratio 530/480, 1 h; inhibition, % at 20 µM; Runt-related transcription factor 1 (Homo sapiens) + Core-binding factor subunit beta …;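 active = inhibition over about 50% at 20 µM in the single-dose screen, limit read from the data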;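 note: 0% = DMSO wells and 100% = excess unlabeled CBFb competitor control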
#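 test system = Cerulean-tagged RUNX1 Runt domain (FRET donor) fusion protein | reagent = Venus-CBFb binding partner, 100 nM | incubation = protein complex preformed 1 h, compound exposure 1 h, room temperature, dark | detection = FRET fluorescence | read-out basis = loss of energy transfer signal | controls = 5 µM unlabeled CBFb as full-inhibition high control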
# Hck Nef conf = retest of Hck:Nef kinase inhibitor hits, confirmation, biochemical, Z-Lyte FRET, 384-well, p-Tyr peptide counterscreen; shares compounds with Hck Nef HTS; Recombinant Hck-YEEI:Nef, Z-Lyte FRET kinase assay; calls only at 10 µM; 28% of 1,300 active; AID 463188, 2010;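 active = average inhibition of at least 50%, with Z-scores no higher than 3 in both the phospho-tyrosine peptide and fluorescence counterscreens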
# * hit, by the source's call; i = inactive; ? = inconclusive; / = no result shown; + = active, no number.
SMILES,Runt-SMMHC FRET,p-CIP stab down,DSG3 Ab inh,Hck Nef HTS,RanGTP-Impb inh,Runt-CBFb FRET,Hck Nef conf
COc1cc2oc(-c3ccc(O)cc3)cc(=O)c2c(O)c1OC,-3,-5,101,89*,?,0,+
COc1cccc(CC(NC(C)=O)C(=O)NC2CCN(C(=O)c3ccc(Cl)cc3)CC2)c1OC (configuration not stated),/,-7,99,/,-1,/,/
O=c1[nH][nH]cc1C=Nc1ccc(Oc2ccccc2)cc1,-3,-9,101,164*,-2,-1,+
O=C(CSc1ccsc1[N+](=O)[O-])Nc1cc(F)ccc1F,-2,-7,54*,32,-4,4,/
O=C(NCCC(=O)N1CCCC1)c1ccccc1Cl,/,-25,93,/,?,/,/
N#Cc1ccccc1NC1=CC(=O)CCC1,2,9,97,1,58*,-2,/
O=C1NN(c2cccc(Br)c2)C(=O)/C1=C/c1ccc(-c2cc([N+](=O)[O-])ccc2O)o1,-40,4,82*,98*,-10,-17,+
CCN(CC)c1ccc(-c2nn3c(-c4n[nH]c5c4CCC5)nnc3s2)cc1,32,-22,111,61*,7,12,i
Cc1ccc(C)c2c1CCCC2=O,/,/,111,/,/,/,/
Cc1ccc2cc(S(=O)(=O)NCCC(=O)O)ccc2c1,3,-17,95,1,?,4,/
CN(C)C1C(=O)c2ccccc2C1=O,1,-3,104,2,-3,-2,/
O=C(c1ccccc1)c1ccc2ccccc2n1,0,-12,/,1,-2,-2,/
CCOC(=O)c1ccc2ncc(C(=O)OCC)c(Nc3ccc(N4CCOCC4)cc3)c2c1,1,-4,112,73*,-2,-4,+
COc1cc(/C=C(/C#N)C(=O)Nc2ccccc2)ccc1OCc1ccc(C(=O)O)cc1,-10,1,84,138*,/,-5,+
CCC(C)NC(=O)CCC(=O)Nc1ccc2nc(N3CC(C)CC(C)C3)cc(C)c2c1 (configuration not stated),-2,-5,102,52*,2,-2,i
O=c1oc2ccc3ccccc3c2cc1-c1nnc(-c2ccccc2)o1,39,-16,/,2,122*,76*,/
Cc1ccc(S(=O)(=O)N2CCN(C(=O)c3cc(S(=O)(=O)N(C)C)ccc3N3CCCC3)CC2)c(C)c1,/,/,106,/,/,/,/
CCOC(=O)c1cc2nc(Nc3ccc(OC)cc3)sc2s1,14,3,112,51*,1,2,i
CC(=O)Cc1nsc(NC(=O)c2ccc(-c3cc(C(F)(F)F)ccc3Cl)o2)n1,3,5,100,-2,1,-3,/
O=C(CN1C(=O)CSc2ncccc21)Nc1cccc(Cl)c1,/,-5,105,/,-2,/,/
CCCCNC(=O)Oc1cc(CCl)on1,1,-3,/,-17,?,1,/
CC(=O)c1sc2nc(-c3cccs3)ccc2c1N,83*,-2,/,1,-38,28,/
O=C(CCNC(=O)c1ccc(Br)cc1)NC1CCCc2ccccc21 (configuration not stated),/,/,99,/,1,/,/
Cc1cc(O)ccc1Nc1nc(-c2sc(N)nc2C)cs1,4,0,101,62*,0,16,+
COc1ccc(-c2csc(NC(=O)C3CC(=O)N(c4ccc5c(c4)OCCO5)C3)n2)cc1 (configuration not stated),-8,2,98,3,3,-2,/
SMILES,Runt-SMMHC FRET,p-CIP stab down,DSG3 Ab inh,Hck Nef HTS,RanGTP-Impb inh,Runt-CBFb FRET,Hck Nef conf
O=C(Nc1cc(S(=O)(=O)N2CCOCC2)ccc1N1CCCC1)c1ccc2c(c1)S(=O)(=O)c1ccccc1C2=O,-8,-1,97,65*,4,8,i
Cc1ccc(NC(=O)CSCC(=O)Nc2ccccc2N2CCCC2)cc1,/,/,97,/,4,/,/
O=C(COC(=O)c1ccc(CSc2ccc(Cl)cc2)cc1)Nc1ccccc1,-15,-14,102,0,-1,0,/
Cc1ccc(NC(=O)C(=O)NCCCN2CC(C(=O)O)CC2=O)cc1 (configuration not stated),/,-10,102,/,7,/,/
C(=N\Nc1ccccn1)/c1c[nH]c2ccccc12,2,-9,108,51*,4,5,i
COc1ccccc1N1CCN(C2CCCN(C(=O)CCn3cncn3)C2)CC1 (configuration not stated),/,-17,102,/,?,/,/
CC1(C)CC(=O)C=C(c2ccc(COC(=O)Cc3ccccc3)cc2)C1=O,/,/,98,/,/,/,/
CC(C)(C)c1cc(=O)n2[nH]c(N)nc2n1,-2,-7,102,18,-1,0,/
CCOC(=O)C1CCN(C(=O)c2ccc(N3CCCC3=O)cc2)CC1,/,/,104,/,/,/,/
CCCc1nc2ccccc2c(C(=O)OCC(=O)NCc2ccc3c(c2)OCO3)c1CC,0,-10,107,-2,0,-3,/
COC(=O)c1cc(OC(=O)CCc2ccc(OC)c(OC)c2)cc(C(=O)OC)c1,/,-1,/,/,0,/,/
Cc1cc(-c2csc(NC(=O)c3cc4ccccc4o3)n2)c(C)n1C,-32,-10,74,59*,4,-8,i
CCOC(=O)c1c(NC(=O)/C=C/C(=O)O)sc(C)c1-c1ccc(Cl)cc1,-5,-5,98,107*,5,-6,+
CCOC(=O)c1c(S(=O)(=O)N(C)C2CCCCC2)c(C)n(C)c1C,/,3,/,/,2,/,/
